{"source": "ChEMBL document CHEMBL2331234", "about": "“Novel analgesic/anti-inflammatory agents: 1,5-diarylpyrrole nitrooxyalkyl ethers and related compounds as cyclooxygenase-2 inhibiting nitric oxide donors” (J Med Chem, 2013)", "key": {"[1]": {"system": "Rattus norvegicus", "assay": "Antiinflammatory activity in Sprague-Dawley/Wistar rat assessed as decrease in carrageenan-induced paw edema at 10 mg/kg, po administered 3 hrs 30 mins after carrageenan-challenge measured after 60 mins (reference value: 2.48 +/- 0.06 mL)", "type": "functional"}, "[2]": {"system": "Mus musculus", "assay": "Antinociceptive activity in po dosed Swiss albino mouse assessed as reduction in number of acetic acid-induced writhing counted 5 mins after acetic acid challenge counted for 10 mins", "type": "functional", "conditions": "read-out: MED", "in_short": "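Male Swiss albino mice (23-25 g) dosed orally, then given 0.6% acetic acid (10 mL/kg) ip. Stretching movements counted for 10 min, starting 5 min after the acetic acid. Control group received CMC. At least 7 mice/group; mean ± SEM, ANOVA with Fisher's PLSD.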"}, "[3]": {"system": "Rattus norvegicus", "assay": "Antiinflammatory activity in Sprague-Dawley/Wistar rat assessed as decrease in carrageenan-induced hyperalgesia at 3 mg/kg, po administered 4 hrs after carrageenan-challenge measured after 120 mins (reference value: 31.4 +/- 3.7 g)", "type": "functional"}, "[4]": {"system": "Rattus norvegicus", "assay": "Antiinflammatory activity in Sprague-Dawley/Wistar rat assessed as decrease in carrageenan-induced hyperalgesia at 10 mg/kg, po administered 4 hrs after carrageenan-challenge measured after 120 mins (reference value: 31.4 +/- 3.7 g)", "type": "functional"}, "[5]": {"system": "Rattus norvegicus", "assay": "Antiinflammatory activity in Sprague-Dawley/Wistar rat assessed as decrease in carrageenan-induced paw edema at 3 mg/kg, po administered 3 hrs 30 mins after carrageenan-challenge measured after 60 mins (reference value: 2.48 +/- 0.06 mL)", "type": "functional"}, "[6]": {"system": "Rattus norvegicus", "assay": "Antiinflammatory activity in Sprague-Dawley/Wistar rat assessed as decrease in carrageenan-induced hyperalgesia at 3 mg/kg, po administered 4 hrs after carrageenan-challenge measured after 60 mins (reference value: 33.9 +/- 3.7 g)", "type": "functional"}, "[7]": {"system": "Rattus norvegicus", "assay": "Antiinflammatory activity in Sprague-Dawley/Wistar rat assessed as decrease in carrageenan-induced hyperalgesia at 3 mg/kg, po administered 4 hrs after carrageenan-challenge measured after 30 mins (reference value: 34.8 +/- 3.0 g)", "type": "functional"}, "[8]": {"system": "Rattus norvegicus", "assay": "Antiinflammatory activity in Sprague-Dawley/Wistar rat assessed as decrease in carrageenan-induced hyperalgesia at 10 mg/kg, po administered 4 hrs after carrageenan-challenge measured after 60 mins (reference value: 33.9 +/- 3.7 g)", "type": "functional"}, "[9]": {"system": "Rattus norvegicus", "assay": "Antiinflammatory activity in Sprague-Dawley/Wistar rat assessed as decrease in carrageenan-induced hyperalgesia at 10 mg/kg, po administered 4 hrs after carrageenan-challenge measured after 30 mins (reference value: 34.8 +/- 3.0 g)", "type": "functional"}, "[10]": {"target": "T1, Prostaglandin G/H synthase 1 (Mus musculus, UniProt P22437)", "T1 sequence (P22437 whole entry)": "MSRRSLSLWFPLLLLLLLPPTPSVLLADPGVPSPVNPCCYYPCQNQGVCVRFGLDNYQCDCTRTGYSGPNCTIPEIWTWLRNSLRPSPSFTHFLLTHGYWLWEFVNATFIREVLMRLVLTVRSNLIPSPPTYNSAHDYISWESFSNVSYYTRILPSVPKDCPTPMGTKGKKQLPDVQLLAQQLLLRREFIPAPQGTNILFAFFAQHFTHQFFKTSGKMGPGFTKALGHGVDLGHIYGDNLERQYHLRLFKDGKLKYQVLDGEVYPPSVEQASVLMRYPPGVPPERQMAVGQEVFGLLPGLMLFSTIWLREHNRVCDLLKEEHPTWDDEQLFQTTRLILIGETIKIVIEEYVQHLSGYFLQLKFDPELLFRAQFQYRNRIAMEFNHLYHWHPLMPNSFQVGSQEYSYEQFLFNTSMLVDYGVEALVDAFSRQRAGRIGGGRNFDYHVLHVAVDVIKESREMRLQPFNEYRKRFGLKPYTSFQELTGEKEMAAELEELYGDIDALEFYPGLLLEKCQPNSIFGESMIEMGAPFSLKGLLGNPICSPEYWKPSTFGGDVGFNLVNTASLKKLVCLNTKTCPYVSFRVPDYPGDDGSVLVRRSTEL", "assay": "Inhibition of arachidonic acid-induced COX1 activity in mouse J774 cells assessed as decrease in PGE2 levels incubated for 15 mins prior to arachidonic acid-challenge measured after 30 mins by RIA", "type": "cell-based", "in_short": "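Cells were in DMEM with 10% FBS and adhered for 2 h at 37 °C. They were pretreated with compound (10 µM; 0.1-1 µM where inhibition exceeded 50%) for 15 min, then given 15 µM arachidonic acid for 30 min at 37 °C. Supernatant PGE2 was measured by RIA. Triplicate wells were used and the mean of three experiments reported. IC50 came from a variable-slope sigmoidal fit.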"}, "[11]": {"target": "Prostaglandin G/H synthase 1 (Homo sapiens, UniProt P23219)", "sequence (P23219 whole entry)": "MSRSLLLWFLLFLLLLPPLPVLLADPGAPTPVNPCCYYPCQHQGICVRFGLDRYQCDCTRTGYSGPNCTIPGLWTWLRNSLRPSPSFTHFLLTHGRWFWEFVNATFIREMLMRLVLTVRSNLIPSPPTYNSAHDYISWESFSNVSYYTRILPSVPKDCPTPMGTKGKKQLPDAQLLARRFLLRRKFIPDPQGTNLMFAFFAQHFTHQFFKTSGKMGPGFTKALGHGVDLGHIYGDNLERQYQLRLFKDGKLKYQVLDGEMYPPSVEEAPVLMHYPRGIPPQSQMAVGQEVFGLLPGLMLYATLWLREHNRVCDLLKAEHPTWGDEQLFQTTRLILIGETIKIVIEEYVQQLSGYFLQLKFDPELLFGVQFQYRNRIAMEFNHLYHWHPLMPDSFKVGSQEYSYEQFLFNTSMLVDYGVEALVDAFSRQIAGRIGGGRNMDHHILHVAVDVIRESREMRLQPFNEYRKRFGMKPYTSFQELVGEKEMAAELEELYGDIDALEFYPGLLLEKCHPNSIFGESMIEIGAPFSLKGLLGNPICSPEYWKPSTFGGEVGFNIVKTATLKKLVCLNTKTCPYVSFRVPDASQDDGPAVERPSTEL", "assay": "Inhibition of COX1 in human whole blood assessed as reduction in TXB2 generation", "in_short": "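Clotting assay in whole blood from three healthy volunteers with no NSAID for 2 weeks. Compounds in DMSO were added at 0.1-300 µM final. Blood clotted in glass tubes at 37 °C for 1 h. Serum TXB2 was measured by RIA as a reflection of platelet COX-1 activity driven by endogenous thrombin.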"}, "[12]": {"system": "Rattus norvegicus", "assay": "Antiinflammatory activity in Sprague-Dawley/Wistar rat assessed as decrease in carrageenan-induced hyperalgesia at 40 mg/kg, po administered 4 hrs after carrageenan-challenge measured after 60 mins (reference value: 33.9 +/- 3.7 g)", "type": "functional"}, "[13]": {"system": "Rattus norvegicus", "assay": "Antiinflammatory activity in Sprague-Dawley/Wistar osteoarthritis model rat assessed as decrease in monoiodoacetate-induced hyperalgesia at 20 mg/kg, po bid for 14 days administered from day of monoiodoacetate-challenge […] post by paw pressure test (reference value: 32.6 +/- 2.9 g)", "type": "functional"}, "[14]": {"assay": "(§1) Inhibition of interleukin 1 beta-induced glycosaminoglycan release in bovine articular cartilage of metacarpophalangeal joints of feet treated 48 hrs after interleukin 1beta-challenge by DMB colorimetric assay", "type": "functional, Bos taurus", "in_short": "(§2)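 Bovine metacarpophalangeal cartilage slices (about 100 mg per well) were cultured in serum-free DMEM at 37 °C, 5% CO2, with medium changed on days 1 and 2. On day 3 the slices were challenged with IL-1β 30 ng/mL plus compound for 48 h. GAG release was measured by the DMB (Farndale) assay and expressed as % of IL-1β alone, n = 3. EC50 is given with 95% CI.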"}, "[15]": {"organism": "Bos taurus", "assay": "as §1", "type": "functional", "in_short": "as §2"}, "[16]": {"system": "Rattus norvegicus", "assay": "Antiinflammatory activity in Sprague-Dawley/Wistar rat assessed as decrease in carrageenan-induced hyperalgesia at 20 mg/kg, po administered 4 hrs after carrageenan-challenge measured after 120 mins (reference value: 31.4 +/- 3.7 g)", "type": "functional"}, "[17]": {"system": "Aorta", "assay": "Vasorelaxant activity in Wistar rat endothelium-removed thoracic aortic rings assessed as reduction of KCl-induced vasoconstriction at 0.001 uM to 10 uM treated after KCl-challenge relative to control", "type": "functional", "in_short": "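Thoracic aortic rings from male Wistar rats (250-350 g), endothelium removed by rubbing; removal confirmed as <10% relaxation to ACh 10 µM in KCl 30 mM-contracted rings. Rings contracted with KCl 30 mM; at plateau, 3-fold increasing compound concentrations (1 nM-10 µM) added. Isometric tension recorded. Emax given as % of KCl tone; pIC50 as -log molar concentration halving that tone. 6-10 experiments; also run with ODQ 1 µM.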"}, "[18]": {"system": "Rattus norvegicus", "assay": "Antiinflammatory activity in Sprague-Dawley/Wistar rat assessed as decrease in carrageenan-induced paw edema at 20 mg/kg, po administered 3 hrs 30 mins after carrageenan-challenge measured after 60 mins (reference value: 2.48 +/- 0.06 mL)", "type": "functional"}, "[19]": {"system": "Rattus norvegicus", "assay": "Antiinflammatory activity in Sprague-Dawley/Wistar osteoarthritis model rat assessed as decrease in monoiodoacetate-induced hyperalgesia at 20 mg/kg, po bid for 14 days administered from day of monoiodoacetate-challenge followed by additional compound treatment after 30 mins […] by paw pressure test (reference value: 30.4 +/- 3.1 g)", "type": "functional"}, "[20]": {"system": "Rattus norvegicus", "assay": "Antiinflammatory activity in Sprague-Dawley/Wistar rat assessed as decrease in carrageenan-induced hyperalgesia at 40 mg/kg, po administered 4 hrs after carrageenan-challenge measured after 120 mins (reference value: 31.4 +/- 3.7 g)", "type": "functional"}, "[21]": {"system": "Rattus norvegicus", "assay": "Antiinflammatory activity in Sprague-Dawley/Wistar rat assessed as decrease in carrageenan-induced hyperalgesia at 20 mg/kg, po administered 4 hrs after carrageenan-challenge measured after 60 mins (reference value: 33.9 +/- 3.7 g)", "type": "functional"}, "[22]": {"system": "Rattus norvegicus", "assay": "Antiinflammatory activity in Sprague-Dawley/Wistar rat assessed as decrease in carrageenan-induced paw edema at 40 mg/kg, po administered 3 hrs 30 mins after carrageenan-challenge measured after 60 mins (reference value: 2.48 +/- 0.06 mL)", "type": "functional"}, "[23]": {"system": "Rattus norvegicus", "assay": "Antiinflammatory activity in Sprague-Dawley/Wistar rat assessed as decrease in carrageenan-induced hyperalgesia at 40 mg/kg, po administered 4 hrs after carrageenan-challenge measured after 30 mins (reference value: 34.8 +/- 3.0 g)", "type": "functional"}, "[24]": {"target": "T2, Prostaglandin G/H synthase 2 (Homo sapiens) (UniProt P35354)", "T2 sequence (whole entry)": "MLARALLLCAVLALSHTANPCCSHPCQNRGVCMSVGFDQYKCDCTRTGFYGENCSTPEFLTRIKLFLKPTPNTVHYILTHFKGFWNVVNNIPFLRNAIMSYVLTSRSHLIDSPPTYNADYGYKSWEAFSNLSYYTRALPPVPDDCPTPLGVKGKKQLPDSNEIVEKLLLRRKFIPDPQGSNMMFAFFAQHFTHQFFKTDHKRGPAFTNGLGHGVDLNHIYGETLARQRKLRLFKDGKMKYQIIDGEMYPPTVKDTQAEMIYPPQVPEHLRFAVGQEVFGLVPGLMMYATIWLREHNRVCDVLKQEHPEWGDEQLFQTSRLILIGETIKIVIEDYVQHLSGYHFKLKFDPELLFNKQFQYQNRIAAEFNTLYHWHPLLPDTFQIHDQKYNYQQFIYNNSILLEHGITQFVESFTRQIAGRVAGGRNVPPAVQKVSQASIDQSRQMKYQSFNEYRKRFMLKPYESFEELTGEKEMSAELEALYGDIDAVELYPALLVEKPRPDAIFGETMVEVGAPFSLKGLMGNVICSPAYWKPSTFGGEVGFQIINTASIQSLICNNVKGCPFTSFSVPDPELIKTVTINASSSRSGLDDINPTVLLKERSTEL", "assay": "Inhibition of COX2 in human whole blood assessed as reduction in LPS-induced PGE2 generation pre-treated prior to LPS-challenge", "in_short": "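Heparinized whole blood came from three healthy volunteers pretreated with aspirin 300 mg 48 h before sampling to suppress platelet COX-1. Compounds in DMSO were added at 0.1-300 µM final. Blood was incubated with LPS 10 µg/mL for 24 h at 37 °C. Plasma PGE2 was measured by RIA.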"}, "[25]": {"system": "Rattus norvegicus", "assay": "Antiinflammatory activity in Sprague-Dawley/Wistar rat assessed as decrease in carrageenan-induced hyperalgesia at 20 mg/kg, po administered 4 hrs after carrageenan-challenge measured after 30 mins (reference value: 34.8 +/- 3.0 g)", "type": "functional"}}, "note": "Activity calls are given as the source filed them. No cut-off for these calls is given here.", "data": [{"compound": "Cc1ccc(-c2cc(C(F)(F)F)nn2-c2ccc(S(N)(=O)=O)cc2)cc1", "note": "[CELECOXIB]", "values": [{"measurement": "Activity", "setting": "[1]", "value": 1.45, "unit": "mL"}, {"measurement": "minimal effective dose", "setting": "[2]", "value": 3, "unit": "mg/kg"}, {"measurement": "Activity", "setting": "[3]", "value": 40.7, "unit": "g"}, {"measurement": "Activity", "setting": "[4]", "value": 39.8, "unit": "g"}, {"measurement": "Activity", "setting": "[5]", "value": 2.35, "unit": "mL"}, {"measurement": "Activity", "setting": "[6]", "value": 41.6, "unit": "g"}, {"measurement": "Activity", "setting": "[7]", "value": 44.3, "unit": "g"}, {"measurement": "Activity", "setting": "[8]", "value": 48.3, "unit": "g"}, {"measurement": "Activity", "setting": "[9]", "value": 52.9, "unit": "g"}]}, {"compound": "Cc1c(CCOCCO)cc(-c2ccc(S(C)(=O)=O)cc2)n1-c1ccc(F)cc1", "values": [{"measurement": "IC50", "setting": "[10]", "value": "> 10", "unit": "µM"}, {"measurement": "IC50", "setting": "[11]", "value": 20, "unit": "µM"}, {"measurement": "IC80", "setting": "[11]", "value": 37.1, "unit": "µM"}, {"measurement": "inhibition", "setting": "[11]", "value": "Dose-dependent effect"}, {"measurement": "Activity", "setting": "[12]", "value": 58.3, "unit": "g"}, {"measurement": "Activity", "setting": "[13]", "value": 49.7, "unit": "g"}, {"measurement": "IC50", "setting": "[14]", "value": 33, "unit": "µM"}, {"measurement": "inhibition", "setting": "[15]", "value": "Dose-dependent effect"}, {"measurement": "Activity", "setting": "[16]", "value": 38.3, "unit": "g"}, {"measurement": "Emax", "setting": "[17]", "value": "inactive"}, {"measurement": "minimal effective dose", "setting": "[2]", "value": 40, "unit": "mg/kg"}, {"measurement": "Activity", "setting": "[18]", "value": 2.01, "unit": "mL"}, {"measurement": "Activity", "setting": "[19]", "value": 51.2, "unit": "g"}, {"measurement": "Activity", "setting": "[20]", "value": 47.6, "unit": "g"}, {"measurement": "Activity", "setting": "[21]", "value": 38.7, "unit": "g"}, {"measurement": "Activity", "setting": "[22]", "value": 1.95, "unit": "mL"}, {"measurement": "Activity", "setting": "[23]", "value": 57.2, "unit": "g"}, {"measurement": "IC80", "setting": "[24]", "value": 2.31, "unit": "µM"}, {"measurement": "inhibition", "setting": "[24]", "value": "Dose-dependent effect"}, {"measurement": "Activity", "setting": "[25]", "value": 46.8, "unit": "g"}]}]}
